# Active and inactive are the calls of the source. The rule behind the calls is not given here.
# Key:
# L6 = assay: Cytotoxicity against rat L6 cells; format: cell-based
# [1] = Inhibition of human topoisomerase 1B-mediated relaxation of supercoiled pSK DNA after 30 mins by ethidium bromide staining based agarose gel electrophoresis
# In short: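 Plasmid DNA relaxation assay with the enzyme over 30 min at 37 °C, acid at 3.125–100 μM. Reactions stopped with 1% SDS plus proteinase K. Products resolved on agarose and stained with ethidium bromide, scoring supercoiled, nicked and relaxed topoisomer bands.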
# [2] = Cytotoxicity against BALB/C mouse macrophages; format: cell-based; settings: Macrophage
# [3] = molecular target: T1, DNA topoisomerase type IB small subunit (Leishmania major) (UniProt Q95Z89); assay: Inhibition of Leishmania donovani topoisomerase 1B-mediated relaxation of supercoiled pSK DNA at 100 uM after 4 mins by ethidium bromide staining based agarose gel electrophoresis
# T1 sequence (whole entry): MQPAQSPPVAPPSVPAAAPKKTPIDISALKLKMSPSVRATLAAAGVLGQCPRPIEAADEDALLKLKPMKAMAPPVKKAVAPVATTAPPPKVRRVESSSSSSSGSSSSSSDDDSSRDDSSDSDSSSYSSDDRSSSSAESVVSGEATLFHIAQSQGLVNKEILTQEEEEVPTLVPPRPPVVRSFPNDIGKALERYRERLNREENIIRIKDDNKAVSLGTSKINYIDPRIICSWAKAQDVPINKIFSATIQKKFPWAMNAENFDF
# In short: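 Stopped with 1% SDS, then digested 1 h at 37°C with 1 mg/ml proteinase K. Extracted with phenol-chloroform and run on 1% agarose containing 40 µg/ml ethidium bromide.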
# [4] = molecular target: T1, DNA topoisomerase type IB small subunit (Leishmania major); assay: Inhibition of Leishmania donovani topoisomerase 1B-mediated relaxation of supercoiled pSK DNA at 100 uM preincubated for 15 mins by ethidium bromide staining based agarose gel electrophoresis
# In short: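 LdTopIB pre-incubated 15 min at 4 °C with 100 µM compound, or with DMSO as control. […] Samples stopped with SDS, digested with proteinase K, phenol-chloroform extracted and resolved on ethidium bromide agarose gel.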
# Leishmania donovani = assay: Antiprotozoal activity against Leishmania donovani axenic amastigotes; format: functional, organism-based
# [5] = tested on: Trypanosoma brucei rhodesiense; assay: Antiprotozoal activity against Trypanosoma brucei rhodesiense bloodstream forms; format: functional, organism-based
# Trypanosoma cruzi = assay: Antiprotozoal activity against intracellular Trypanosoma cruzi amastigotes in rat L6 cells; format: functional, organism-based
# Leishmania infantum = assay: Induction of apoptosis in Leishmania infantum promastigotes at 400 uM after 24 hrs by AnnexinV-FITC/propidium iodide based FACS flow cytometry; format: functional
# In short: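 L. infantum promastigotes exposed to 400 μM for 24 h, harvested, washed twice in PBS, resuspended at 1×10^6 cells/ml, stained with annexin V-FITC plus propidium iodide for 15 min at room temperature in the dark. Flow cytometry on at least 10,000 gated cells, read as percent of cells per quadrant. Untreated and H2O2-treated cells serve as controls. Representative of three independent trials.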
Structure (SMILES),IC50 (L6) [µM],EC50 [1] [µM],IC50 [2] [µM],IC50 (Leishmania donovani) [µM],IC50 (Trypanosoma cruzi) [µM],further results
COc1cc([C@@H]2c3cc4c(cc3[C@H](O)[C@H]3COC(=O)[C@H]23)OCO4)cc(OC)c1OC [PODOFILOX],0.02,,,,,
CC[C@@]1(O)C(=O)OCc2c1cc1n(c2=O)Cc2cc3ccccc3nc2-1 [CAMPTOTHECIN],,2,0.62,,,inhibition [3]: inactive; inhibition [4]: Active
CCCCCCCCCCCCCCCC(=O)O [PALMITIC ACID],209,,,,,
CCCCCCCCCCCCCCCCOP(=O)([O-])OCC[N+](C)(C)C [MILTEFOSINE],,,,0.49,,
CCCCCCCCCCCC#CC(=O)O,40.9,> 100,> 100,24.7,62.4,IC50 [5]: 255 µM; Activity (Leishmania infantum): 1.75%
O=C(Cn1ccnc1[N+](=O)[O-])NCc1ccccc1 [BENZNIDAZOLE],,,,,1.47,
CCCCCCCCCCCCCCCC#CC(=O)O,20,51.9,> 100,11,48.1,IC50 [5]: 64.5 µM; Activity (Leishmania infantum): 1.98%
